Screening data from PubChem.
An excerpt weighted towards active compounds, which were near 6.4% of everything screened.
H69AR growth 86K: blocks growth of human H69AR lung tumor cells. H69AR lung tumor viability, ATP luminescence, 72 h; hits give low values. viability, % at 10 µM. 85,000 compounds, 6% hits;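 active means viability at or below 40%; inactive means viability above 40%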;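 further: multidrug resistant small cell line overexpressing MRP-1 efflux transporter; 100% = mean luminescence of untreated control wells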
E coli WT exp: E. coli BW25113 growth inhibition, expanded screen; OD600 absorbance; growth inhibition, % at 100 µM; 98,000 compounds, 0.15% hits;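 active means growth inhibition above about 50% at one test dose, limit read from the data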;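 further: growth measured after 20 h incubation at 37 °C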
Jurkat viability: cytotoxic compounds reducing Jurkat cell viability. AID 463. Jurkat E6.1 viability, ATP luminescence, 48 h. inhibition, % at 4 µM. 56,000 compounds, 1.2% hits;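 active means inhibition above the mean inhibition of all tested compounds plus 3 SD, cut at about 28% in these data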
HUVEC inhibit: inhibitors of human endothelial cell proliferation; 86,000 compounds, 1.1% hits; HUVEC proliferation, CellTiter-Glo luminescence, 72 h; hits give low values; AID 648; viability, % at 10 µM (by protocol);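 active means viability at or below 30%; inactive means viability above 30%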;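 further: 100% = median luminescence of DMSO-only cell control wells on each plate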
tolC growth inh: growth inhibitors of E. coli BW25113 tolC mutant | OD615 | growth inhibition, % at 10 µM (by protocol) | 65,000 compounds, 2.2% hits | AID 573;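 active means growth inhibition at or above a cutoff equal to the mean over every tested compound plus 3 SD, cut at about 60% in these data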;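 further: growth measured after 20 h incubation at 37 °C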
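Assay system: tolC-deleted E. coli BW25113. Medium: kanamycin-containing LB broth (50 µg/mL). Dosing: 10 µM final, single dose. Timing: bacterial growth with compound for 20 h at 37 °C. Detection: A615 absorbance measurement. Read-out basis: growth inhibition in percent.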
Fibroblast inh: blocks proliferation of human lung fibroblasts | LL 47 human lung fibroblast viability, ATP luminescence; hits give low values | viability, % at 10 µM | 85,000 compounds, 1.1% hits | AID 719;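 active means viability at or below 50% in the single dose screen; inactive means viability above 50%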;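 further: compound exposure lasted 72 h before the ATP readout; 100% = median luminescence of untreated cell-only wells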
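Material: human lung fibroblast line LL 47, low passage; Evaluation: viability percentage against median untreated-cell control; Buffer or medium: 15% FBS in IMEM; Incubation: 72 h compound exposure at 37 °C after overnight plating; Dosing: 0.1% DMSO in all compound wells; Measured by: CellTiter-Glo luminescence.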
Active calls of the source: *.

Results for Cc1nc2ccccc2n1CCc1nc2c3ccccc3nc(SCC#N)n2n1 ?
H69AR growth 86K: 22.5*; E coli WT exp: 0.0; HUVEC inhibit: 28.4*; Fibroblast inh: 77.5

Results for O=C(Oc1ccc2ccccc2c1)c1ccco1 ?
H69AR growth 86K: 84.5; E coli WT exp: 12.0; Jurkat viability: -0.1; HUVEC inhibit: 97.2; tolC growth inh: 6.9; Fibroblast inh: 98.4

How did Cc1oc(-c2ccccc2)cc1C(=O)Nc1cccc2ccccc12 do in these assays?
H69AR growth 86K: 33.9*; E coli WT exp: -10.0; HUVEC inhibit: 98.0; Fibroblast inh: 99.5

Results for O=C(CC1(O)C(=O)N(Cc2ccccc2)c2ccccc21)c1ccc2c(c1)OCO2 (centres undefined) ?
H69AR growth 86K: 76.4; E coli WT exp: -6.0; HUVEC inhibit: 93.0; Fibroblast inh: 100.1

How did CCOC(=O)NC1(NCc2ccccc2)Oc2ccccc2O1 do in these assays?
H69AR growth 86K: 19.4*; E coli WT exp: 6.0; Jurkat viability: 15.9; HUVEC inhibit: 77.0; tolC growth inh: -4.3; Fibroblast inh: 93.5

What do the screens show for `O=C(/C=C(\O)c1ccc(Cl)cc1)C(=O)NNC(=O)C(O)(c1ccccc1)c1ccccc1`?
H69AR growth 86K: 24.0*; E coli WT exp: 0.0; HUVEC inhibit: 73.2; Fibroblast inh: 95.9

What do the screens show for `CCOC(=O)c1c(C)[nH]c(/C(C)=N/O)c1C`?
H69AR growth 86K: 61.8; E coli WT exp: -5.0; HUVEC inhibit: 72.1; tolC growth inh: 10.2; Fibroblast inh: 92.5

How did Cc1ccc2nc(NC(=O)CNS(=O)(=O)c3ccc(Br)s3)sc2c1 do in these assays?
H69AR growth 86K: 78.3; E coli WT exp: -12.0; Jurkat viability: 9.4; HUVEC inhibit: 81.0; tolC growth inh: 61.2*; Fibroblast inh: 89.5

How did COC(=O)C1CCN(CC(=O)Nc2sc3c(c2C#N)CCC3)CC1 do in these assays?
H69AR growth 86K: 110.5; E coli WT exp: 5.0; HUVEC inhibit: 107.9; Fibroblast inh: 107.3

How did Cc1cc2c(nn1)CCC/C2=N\O do in these assays?
H69AR growth 86K: 97.3; E coli WT exp: 7.0; Jurkat viability: -2.0; HUVEC inhibit: 110.0; tolC growth inh: -3.3; Fibroblast inh: 103.7

Results for CN(C)CCCNc1ncnc2c1cnn2-c1ccccc1 ?
H69AR growth 86K: 98.8; E coli WT exp: 7.0; Jurkat viability: -13.3; HUVEC inhibit: 91.2; tolC growth inh: -3.7; Fibroblast inh: 99.3

What do the screens show for `COc1ccc(-c2nnc(SCC(=O)NCc3cccs3)n2C(C)C)cc1`?
H69AR growth 86K: 90.2; E coli WT exp: 9.0; HUVEC inhibit: 100.7; Fibroblast inh: 97.7

What do the screens show for `CSc1ccc(C2C(C#N)=C(N)Oc3cc4c(cc32)OCO4)cc1` (centres undefined)?
H69AR growth 86K: 18.3*; E coli WT exp: 0.0; Jurkat viability: -3.4; HUVEC inhibit: 58.6; tolC growth inh: 1.6; Fibroblast inh: 63.2

What do the screens show for `O=C(CCSc1ccc(Cl)cc1)N1CCCCCC1`?
E coli WT exp: 6.0

How did Cc1ccc(Nc2nc(Nc3ccc(C)cc3)nc(SC3=NCCS3)n2)cc1 do in these assays?
H69AR growth 86K: 10.6*; E coli WT exp: -23.0; HUVEC inhibit: 75.7; Fibroblast inh: 88.1

Results for COc1ccc2[nH]c3nc(SCc4nnc(-c5ccccc5)o4)nnc3c2c1 ?
H69AR growth 86K: 9.3*; E coli WT exp: -8.0; Jurkat viability: 3.0; HUVEC inhibit: 65.3; tolC growth inh: -13.9; Fibroblast inh: 101.2

Results for CCOC(=O)CNS(=O)(=O)c1c(C)noc1C ?
H69AR growth 86K: 97.5; E coli WT exp: 4.0; Jurkat viability: 1.3; HUVEC inhibit: 94.8; tolC growth inh: -39.8; Fibroblast inh: 107.2

What do the screens show for `Cc1ccc(C)c(-c2nc3ccc(N)cc3[nH]2)c1`?
H69AR growth 86K: 56.4; E coli WT exp: 6.0; Jurkat viability: 24.8; HUVEC inhibit: 89.2; tolC growth inh: -10.8; Fibroblast inh: 95.3

What do the screens show for `COCCCNC(=O)c1ccc(Cn2c(=O)[nH]c3ccccc3c2=O)cc1`?
H69AR growth 86K: 22.6*; Jurkat viability: 28.1; HUVEC inhibit: 58.7; tolC growth inh: -6.4; Fibroblast inh: 70.0

Results for N#CC1=C(N)SC(N)=C(C#N)C1Cc1ccccc1 ?
H69AR growth 86K: 16.6*; E coli WT exp: 5.0; Jurkat viability: 5.4; HUVEC inhibit: 73.1; tolC growth inh: 19.6; Fibroblast inh: 93.7

How did O=C1OC(c2ccc(O)cc2)(c2ccc(O)cc2)c2ccccc21 do in these assays?
H69AR growth 86K: 96.8; HUVEC inhibit: 78.7; tolC growth inh: 71.9*; Fibroblast inh: 103.6

Results for COc1ccccc1-c1nnc2sc(-c3cnccn3)nn12 ?
H69AR growth 86K: 97.2; E coli WT exp: 9.0; Jurkat viability: -2.3; HUVEC inhibit: 103.9; tolC growth inh: 10.8; Fibroblast inh: 105.4

How did Cc1cc(C)n(-c2ccc(C(=O)OCC(=O)N(CC(C)C)C3CCS(=O)(=O)C3)cc2)n1 (centres undefined) do in these assays?
H69AR growth 86K: 75.4; E coli WT exp: 5.0; Jurkat viability: -3.2; HUVEC inhibit: 84.3; tolC growth inh: -6.3; Fibroblast inh: 100.2

Results for Cc1sc2nc(SCC(=O)c3cccs3)n(Cc3ccco3)c(=O)c2c1C ?
H69AR growth 86K: 58.7; E coli WT exp: -3.0; Jurkat viability: -7.2; HUVEC inhibit: 23.8*; tolC growth inh: 6.7; Fibroblast inh: 83.7

Results for COC(=O)c1c(NC(=O)c2ccco2)sc(C)c1C ?
H69AR growth 86K: 86.6; E coli WT exp: -1.0; Jurkat viability: -5.0; HUVEC inhibit: 83.5; tolC growth inh: -5.7; Fibroblast inh: 98.8

How did COc1ccc(CN(C(=O)CSc2nnc(-c3ccccc3C)o2)c2ccc(F)cc2)cc1 do in these assays?
H69AR growth 86K: 0.4*; HUVEC inhibit: 127.7; Fibroblast inh: 102.4

How did OCCn1nc2c3ccccc3nc-2n(-c2ccccc2)c1=S do in these assays?
H69AR growth 86K: 76.2; E coli WT exp: -1.0; Jurkat viability: -1.2; HUVEC inhibit: 97.4; tolC growth inh: -16.8; Fibroblast inh: 106.4

What do the screens show for `CCc1nnc(NC(=O)C2CCC2)s1`?
H69AR growth 86K: 128.9; E coli WT exp: 11.0; Jurkat viability: 0.1; HUVEC inhibit: 100.4; tolC growth inh: -3.7; Fibroblast inh: 97.7

What do the screens show for `CSc1ncc(Cl)c(C(=O)NCc2ccc3c(c2)OCO3)n1`?
H69AR growth 86K: 95.0; E coli WT exp: -6.0; Jurkat viability: -1.9; HUVEC inhibit: 85.2; tolC growth inh: -1.5; Fibroblast inh: 91.8

What do the screens show for `O=C(NC(=S)Nc1ccc2c(c1)OCO2)c1ccccc1`?
E coli WT exp: -10.0

What do the screens show for `Cc1cc(OCCCC(=O)N2CCCCC2)cc(C)c1Cl`?
H69AR growth 86K: 85.6; E coli WT exp: 0.0; Jurkat viability: 1.8; HUVEC inhibit: 106.3; tolC growth inh: 63.1*; Fibroblast inh: 91.3

Results for COc1ccc(C(=O)N/C(N)=N/c2nc3ccccc3o2)cc1 ?
H69AR growth 86K: 18.8*; E coli WT exp: -15.0; HUVEC inhibit: 85.5; tolC growth inh: -10.8; Fibroblast inh: 97.4
